The values that follow come from ChEMBL document CHEMBL3872225, “Synthesis, binding assays, cytotoxic activity and docking studies of benzimidazole and benzothiophene derivatives with selective affinity for the CB2 cannabinoid receptor” (Eur J Med Chem, 2016).

In one data set the target is Cannabinoid receptor 1 (Homo sapiens, UniProt P21554). The experiment in a line: Displacement of [3H]CP-55940 from human recombinant CB1 receptor expressed in HEK293 cell membranes incubated for 1.5 hrs. Put shortly:
(§1)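 Membranes from HEK-293 cells overexpressing human CB1 or CB2 incubated with increasing compound concentrations and 0.5 nM [3H]CP-55,940 at 30 °C for 1.5 h. […] Selectivity index is Ki CB1/Ki CB2.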

Data set [1] has as its target Cannabinoid receptor 1 (CB1) (Homo sapiens, UniProt P21554). In words: Displacement of [3H]CP-55940 from human recombinant CB1 receptor expressed in HEK293 cell membranes at 1 uM incubated for 1.5 hrs relative to control. To be noted: probe [3H]CP-55940. The essentials: (§2)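 Single-point screen on HEK-293 membranes overexpressing human CB1 or CB2. […] Compounds displacing more than 50% at 1 μM went on to full curves.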
In general terms: Loss of bound radioactivity is the signal in a displacement assay; it reports binding, not function.

Data set [2] concerns the target T1, Cannabinoid receptor 2 (Homo sapiens, UniProt P34972). The experiment in a line: Displacement of [3H]CP-55940 from human recombinant CB2 receptor expressed in HEK293 cell membranes at 1 uM incubated for 1.5 hrs relative to control. Put shortly:
as §2

A further data set is filed under the species Homo sapiens. The experiment in a line: Selectivity index, ratio of Ki for displacement of [3H]CP-55940 from human recombinant CB1 receptor to Ki for displacement of [3H]CP-55940 from human recombinant CB2 receptor. Put shortly:
as §1

Data set [3] can be described thus: Cytotoxicity against human HL60 cells assessed as reduction in cell viability measured after 72 hrs by MTT assay. Conditions: HL-60, 72 h. The format is functional, cell-based. The essentials:
(§3)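 Cells kept in RPMI 1640 with 5% FBS, penicillin/streptomycin, 37 °C, 5% CO2. Seeded at 10,000 cells/well, then exposed to compounds at 0.001–10 μM in 5% FBS-RPMI for 72 h at 37 °C. MTT added for 4 h, formazan dissolved overnight in 10% SDS/0.1 mM HCl, absorbance read at 570 nm. […] Etoposide as positive control.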

Data set [4] is described as follows: Cytotoxicity against human H1975-1 cells assessed as reduction in cell viability measured after 72 hrs by MTT assay. The format is functional, cell-based. The essentials: as §3
A short description of data set [5]: Cytotoxicity against African green monkey Vero cells assessed as reduction in cell viability measured after 72 hrs by MTT assay. Conditions: Chlorocebus sabaeus (African green monkey). The format is toxicity, cell-based. Put shortly: as §3
Background: Tetrazolium assays rely on reduction of a dye to a coloured formazan, in cell work by metabolically active cells.

A short description of data set [6]: Cytotoxicity against resistant human HCT116 cells assessed as reduction in cell viability measured after 72 hrs by MTT assay. The format is functional, cell-based. To be noted: HCT-116, 72 h. The essentials: as §3
Data set [7] in a line: Cytotoxicity against human HeLa cells assessed as reduction in cell viability measured after 72 hrs by MTT assay. The format is functional, cell-based. The essentials: as §3
Data set [8] has as its target T1, Cannabinoid receptor 2. In words: Displacement of [3H]CP-55940 from human recombinant CB2 receptor expressed in HEK293 cell membranes incubated for 1.5 hrs. The essentials:
as §1

Some results are limits rather than exact numbers.

T1 sequence (P34972 whole entry): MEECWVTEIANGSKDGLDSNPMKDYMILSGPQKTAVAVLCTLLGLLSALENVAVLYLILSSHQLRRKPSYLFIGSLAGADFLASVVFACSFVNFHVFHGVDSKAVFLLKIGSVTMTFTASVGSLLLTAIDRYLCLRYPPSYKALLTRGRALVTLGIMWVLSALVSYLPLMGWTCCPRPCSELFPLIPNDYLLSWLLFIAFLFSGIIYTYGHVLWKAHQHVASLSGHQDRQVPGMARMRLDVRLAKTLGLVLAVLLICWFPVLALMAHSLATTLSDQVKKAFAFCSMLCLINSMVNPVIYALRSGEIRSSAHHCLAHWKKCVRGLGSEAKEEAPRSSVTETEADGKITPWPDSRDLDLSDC
Chain of Cannabinoid receptor 1 (P21554 whole entry): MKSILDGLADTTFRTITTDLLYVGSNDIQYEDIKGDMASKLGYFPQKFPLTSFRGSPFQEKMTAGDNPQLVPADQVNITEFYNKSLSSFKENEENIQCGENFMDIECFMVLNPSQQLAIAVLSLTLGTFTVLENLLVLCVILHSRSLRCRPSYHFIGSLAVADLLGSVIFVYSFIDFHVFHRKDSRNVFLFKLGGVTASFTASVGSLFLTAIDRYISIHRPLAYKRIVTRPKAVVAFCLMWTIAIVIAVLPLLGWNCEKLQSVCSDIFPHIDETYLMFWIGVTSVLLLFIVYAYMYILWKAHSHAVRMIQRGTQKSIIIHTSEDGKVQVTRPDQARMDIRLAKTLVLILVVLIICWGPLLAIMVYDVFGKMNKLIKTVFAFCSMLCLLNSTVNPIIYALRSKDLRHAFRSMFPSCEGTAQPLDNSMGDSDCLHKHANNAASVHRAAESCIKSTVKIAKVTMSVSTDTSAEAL
Chain of Cannabinoid receptor 1 (CB1) (P21554 whole entry): as above

Usually IC50 stands for the concentration that gives 50% inhibition. A word on the Ki: it is the dissociation constant of the complex between target and ligand, obtained from inhibition or displacement. The term inhibition denotes the percentage by which the read-out fell short of the control. Regarding `CCCc1sc2ccccc2c1C(=O)c1ccc(OC)cc1`, the IC50 at Cannabinoid receptor 1 is > 10000 nM; in data set [3], 80 nM; in data set [4] it was > 10000 nM; in data set [6], > 10000 nM; in data set [7] it was > 10000 nM; at Cannabinoid receptor 2 [8], 1200 nM. The Ki is > 10000 nM on Cannabinoid receptor 1 and 300 nM at Cannabinoid receptor 2 [8]. The inhibition at 1.5 h, 1 µM in data set [1] was > 50%. The inhibition at Cannabinoid receptor 2 [2] was > 50%. In addition, the Ratio Ki in the data set listed under Homo sapiens was > 33. Also, in [5], the IC50 at 72 h was > 10000 nM.
As for `COc1ccc(C(=O)n2c(C(C)(C)C)nc3ccccc32)cc1`, the concentration for half-maximal inhibition (IC50) is > 10000 nM at Cannabinoid receptor 1; 55 nM in [3]; > 10000 nM in data set [4]; 20 nM in data set [6]; > 10000 nM in data set [7]; 2400 nM at Cannabinoid receptor 2 [8]. Also, the values for the Ki on Cannabinoid receptor 1 and at Cannabinoid receptor 2 [8] were > 10000 nM and 600 nM, respectively. For the same compound, in data set [1], the inhibition at 1.5 h, 1 µM was > 50%. For the same compound, the inhibition on Cannabinoid receptor 2 [2] was > 50%. Besides, the Ratio Ki in the data set listed under Homo sapiens is > 16.7. Also, the IC50 at 72 h in data set [5] was > 10000 nM.
